Test results taken from ChEMBL document CHEMBL1123362, “Resolution, absolute configuration, and cholinergic enantioselectivity of (+)- and (-)-cis-2-methyl-5-[(dimethylamino)methyl]-1,3-oxathiolane methiodide” (1986).
Values joined by “and” are separate entries in the source; they are usually repeats but may differ in a detail not shown here. Equal values may be shown once.

How the values were obtained:
[1] = Potency was evaluated on frog rectus abdominis; assay type: functional, Rectus abdominis muscle
Cavia porcellus = organism: Cavia porcellus; experiment: Potency was evaluated on guinea pig ileum; assay type: functional
Procedure, shortened: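 Isolated ileum strip in aerated (O₂ with 5% CO₂) Tyrode-type salt solution (glucose 5 mM) at 37 °C. Isotonic contractions recorded at 1 g loading tension. After 30 min equilibration, cumulative concentration-response curves were run without reaching supramaximal concentrations. Potency expressed as equipotent molar ratio versus carbachol. EPMR averages compared by t-test (p < 0.05).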

[2] = Compound was evaluated for the ratio of ED50 of nicotinic agonist (N) and ED50 of muscarinic agonist (M); assay type: functional
[3] = Equipotent molar ratio (EPMR) between ED50 and ED50 of carbachol calculated through the regression of the angular transformant of the fractional log concentration of agonist; assay type: functional

With `C[C@H]1O[C@H](CN(C)C)CS1` (stereo in doubt; (-)-10) [listing 1 of 2 here] the ED50 [1] was 1.12e-05 and the ED50 (Cavia porcellus) was 4.2e-07.
Molecule `C[C@@H]1O[C@H](C[N+](C)(C)C)CS1` (racemic) has a Ratio [2] of 642.
In the case of `C[N+](C)(C)CCOC(N)=O.[Cl-]` [CARBACHOL], the ED50 [1] is reported as 4.04e-06, the Ratio [2] is reported as 19.2 and the Ratio [3] is reported as 1. It also gave an ED50 (Cavia porcellus) of 2.11e-07.
With `C[C@H]1O[C@H](CN(C)C)CS1` (stereo in doubt; (+)-10) [listing 1 of 2 here] the Ratio [2] was 30 and the Ratio [3] was 3 and 4.5.
`C[C@H]1O[C@H](CN(C)C)CS1` (stereo in doubt; (+)-10) [listing 2 of 2 here] gave an ED50 [1] of 1.84e-05 and an ED50 (Cavia porcellus) of 6.13e-07.
`C[C@@H]1O[C@H](C[N+](C)(C)C)CS1` (stereo in doubt; (-)-1) gave a Ratio [2] of 64.
`C[C@H]1O[C@H](CN(C)C)CS1` (racemic) [listing 1 of 2 here] gave an ED50 [1] of 1.7e-05 and an ED50 (Cavia porcellus) of 2.76e-07.
With `C[C@@H]1O[C@H](C[N+](C)(C)C)C[C@H]1O` [MUSCARINE] the ED50 [1] was >0.0005, the Ratio [2] was > 6300 and the ED50 (Cavia porcellus) was 7.94e-08.
`C[C@@H]1O[C@H](C[N+](C)(C)C)CS1` (stereo in doubt; (+)-1) gave a Ratio [2] of 537.
In the case of `C[C@H]1O[C@H](CN(C)C)CS1` (stereo in doubt; (-)-10) [listing 2 of 2 here], the Ratio [2] is reported as 26.6 and the Ratio [3] is reported as 2 and 2.8.
For `C[C@H]1O[C@H](CN(C)C)CS1` (racemic) [listing 2 of 2 here], the Ratio [2] was 61.6.
